Our source for the IC50 values is PubChem BioAssay AID623920 (The Scripps Research Institute Molecular Screening Center, 2012).

pIC50: −log10 of the molar value. Where “and” joins values, the source holds several entries; their conditions need not be identical. Equal values may be shown once. Calls of active or inactive are those of the source.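 Rule for the calls: active = compounds halving RecBCD DNA-cutting activity at 52000 nM or lower IC50; inactive = the rest.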

Chain of RecBCD enzyme subunit RecC (Escherichia coli (strain K12)) + RecBCD enzyme subunit RecB (Escherichia coli (strain K12)) (P07648 whole entry, looked up): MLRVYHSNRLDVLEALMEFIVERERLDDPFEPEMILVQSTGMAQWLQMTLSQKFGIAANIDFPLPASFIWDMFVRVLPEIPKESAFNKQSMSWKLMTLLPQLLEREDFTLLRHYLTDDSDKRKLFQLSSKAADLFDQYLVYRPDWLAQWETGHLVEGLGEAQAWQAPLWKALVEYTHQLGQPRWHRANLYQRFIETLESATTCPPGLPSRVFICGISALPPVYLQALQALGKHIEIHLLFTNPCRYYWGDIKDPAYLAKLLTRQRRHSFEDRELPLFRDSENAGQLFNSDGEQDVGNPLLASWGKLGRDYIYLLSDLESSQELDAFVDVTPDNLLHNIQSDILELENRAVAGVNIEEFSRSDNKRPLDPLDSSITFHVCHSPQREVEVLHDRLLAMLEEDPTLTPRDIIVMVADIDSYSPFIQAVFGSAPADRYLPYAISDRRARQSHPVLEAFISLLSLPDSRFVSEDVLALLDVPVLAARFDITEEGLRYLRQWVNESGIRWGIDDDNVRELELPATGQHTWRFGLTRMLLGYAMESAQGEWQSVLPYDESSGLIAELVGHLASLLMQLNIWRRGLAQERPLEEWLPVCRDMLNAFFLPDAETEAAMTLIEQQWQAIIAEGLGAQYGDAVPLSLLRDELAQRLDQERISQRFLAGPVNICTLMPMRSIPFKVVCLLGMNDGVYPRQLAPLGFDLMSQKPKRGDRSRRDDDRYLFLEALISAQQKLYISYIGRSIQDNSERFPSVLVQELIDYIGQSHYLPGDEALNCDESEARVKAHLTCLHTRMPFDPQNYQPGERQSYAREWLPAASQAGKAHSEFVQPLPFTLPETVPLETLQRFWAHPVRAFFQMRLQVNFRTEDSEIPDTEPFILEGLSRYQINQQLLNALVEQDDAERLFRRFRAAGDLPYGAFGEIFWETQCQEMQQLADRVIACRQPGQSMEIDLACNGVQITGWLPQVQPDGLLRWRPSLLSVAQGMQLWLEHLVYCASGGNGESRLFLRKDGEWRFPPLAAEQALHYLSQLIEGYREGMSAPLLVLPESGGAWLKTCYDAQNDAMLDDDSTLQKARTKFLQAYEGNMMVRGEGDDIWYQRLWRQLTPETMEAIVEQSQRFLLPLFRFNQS
Chain of RecBCD enzyme subunit RecC (Escherichia coli (strain K12)) + RecBCD enzyme subunit RecB (Escherichia coli (strain K12)) (P08394 whole entry, looked up): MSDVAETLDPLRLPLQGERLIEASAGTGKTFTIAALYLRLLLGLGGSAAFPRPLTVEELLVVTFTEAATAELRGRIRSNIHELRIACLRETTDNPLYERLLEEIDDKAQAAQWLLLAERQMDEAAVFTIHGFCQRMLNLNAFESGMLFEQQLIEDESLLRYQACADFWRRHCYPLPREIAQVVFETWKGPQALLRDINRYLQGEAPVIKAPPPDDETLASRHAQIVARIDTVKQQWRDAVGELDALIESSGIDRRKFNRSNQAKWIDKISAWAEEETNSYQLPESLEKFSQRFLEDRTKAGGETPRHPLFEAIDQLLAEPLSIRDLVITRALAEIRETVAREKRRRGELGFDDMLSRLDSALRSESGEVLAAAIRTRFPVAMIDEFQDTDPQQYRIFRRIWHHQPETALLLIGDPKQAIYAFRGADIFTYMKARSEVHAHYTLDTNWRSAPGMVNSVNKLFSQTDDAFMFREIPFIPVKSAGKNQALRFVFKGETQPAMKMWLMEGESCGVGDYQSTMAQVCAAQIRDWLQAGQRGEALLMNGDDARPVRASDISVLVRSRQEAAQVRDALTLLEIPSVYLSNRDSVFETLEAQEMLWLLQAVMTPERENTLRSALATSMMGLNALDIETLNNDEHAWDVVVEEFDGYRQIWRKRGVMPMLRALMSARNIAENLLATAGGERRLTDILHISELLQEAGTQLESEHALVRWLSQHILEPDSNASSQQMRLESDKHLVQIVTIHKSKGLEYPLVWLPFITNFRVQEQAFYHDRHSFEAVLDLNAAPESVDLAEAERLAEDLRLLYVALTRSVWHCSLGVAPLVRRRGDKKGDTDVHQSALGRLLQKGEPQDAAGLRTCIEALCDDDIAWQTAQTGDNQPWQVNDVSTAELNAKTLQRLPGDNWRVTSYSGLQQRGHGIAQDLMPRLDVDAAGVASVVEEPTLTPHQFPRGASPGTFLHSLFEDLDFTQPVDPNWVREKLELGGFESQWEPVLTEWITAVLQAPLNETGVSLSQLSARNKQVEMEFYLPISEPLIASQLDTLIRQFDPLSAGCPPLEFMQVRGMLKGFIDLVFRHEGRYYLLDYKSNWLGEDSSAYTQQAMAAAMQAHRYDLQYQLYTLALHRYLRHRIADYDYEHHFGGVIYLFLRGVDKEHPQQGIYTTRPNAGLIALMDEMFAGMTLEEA

The target in this experiment is RecBCD enzyme subunit RecC (Escherichia coli (strain K12)) + RecBCD enzyme subunit RecB (Escherichia coli (strain K12)) (UniProt P07648+P08394). As to the kind of experiment: RecBCD dsDNA exonuclease inhibition potency – biochemical, radioactivity readout, powder samples, counter-screen for AddAB inhibitor project, dose response (AID 623920). Conditions: purified RecBCD, [3H] dsDNA nuclease, TCA-soluble radioactivity. The method, boiled down:
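System: Purified Escherichia coli RecBCD helicase-nuclease enzyme | Input: RecBCD enzyme at 0.15 units (4.5 nM) per reaction | Medium: pH 8.5 Tris, MgCl2, ATP | Replication: Triplicate | Read-out: IC50 from percent RecBCD activity | Schedule: Reaction 20 min, 37 °C | Technique: TCA-soluble radioactivity by scintillation | Control set: Enzyme-free background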
On the technique in general: A counterscreen serves to expose hits that act by an unwanted route or on another target.
Regarding `O=C(Nc1ccc(N2CCOCC2)cc1)c1ccc([N+](=O)[O-])o1`, the IC50 (as a rule, the concentration at which inhibition is half-maximal) is > 100 µM (inactive).

Take `O=C(NCc1cccnc1)c1ccc([N+](=O)[O-])o1`: the IC50 was > 100 µM (inactive). Take `Cc1ccc(C(=O)Nc2sc3c(c2C#N)CCCCC3)o1`: the IC50 was > 100 µM (inactive). Take `CC(=O)Nc1ccc2nc(NC(=O)c3ccc([N+](=O)[O-])o3)sc2c1`: the IC50 is > 100 µM (inactive). Same read-out and setting: to `O=C(OCC(=O)c1cccs1)c1ccc([N+](=O)[O-])o1` belongs > 100 µM (inactive). Consider `Cc1cccnc1NC(=O)c1ccc([N+](=O)[O-])o1`, for which the IC50 was > 100 µM (inactive). Same read-out and setting: to `O=C(Nc1ncccn1)c1ccc([N+](=O)[O-])o1` belongs > 100 µM (inactive).

Regarding `CCn1cc(C(=O)O)c(=O)c2cnc(N3CCN(C(=S)Nc4ccc(Cl)cc4)CC3)nc21`, the negative-log IC50 (pIC50) (usually the negative decadic logarithm of the IC50, by convention in mol/L) is 4.96. On the same count and under the same terms, then `N#Cc1c(NC(=O)c2ccc([N+](=O)[O-])o2)sc2c1CCC2`, with 4.29. As for `CCn1cc(C(=O)O)c(=O)c2cnc(N3CCN(C(=S)NC4CC5CCC4C5)CC3)nc21` (stereo unspecified), the IC50 entry is “inactive”. Turning to `CCn1cc(C(=O)O)c(=O)c2cnc(N3CCN(C(=S)Nc4cccc(C(F)(F)F)c4)CC3)nc21`, the pIC50 was 5.40. Same read-out and setting: to `COC(=O)c1c(-c2ccccc2)csc1NC(=O)c1cnccn1` belongs 4.66. Consider `N#Cc1c(NC(=O)c2ccco2)sc2c1CCC2`, for which the IC50 result was “inactive”.

For `CCn1cc(C(=O)O)c(=O)c2cc(F)c(N3CCN(C(=S)Nc4ccccc4C(F)(F)F)CC3)cc21`, the pIC50 is 4.40. For `CCn1cc(C(=O)O)c(=O)c2cnc(N3CCN(C(=S)NC(C)c4ccccc4)CC3)nc21` (stereo unspecified), the negative logarithm of the IC50 (pIC50) is 4.74.

Take `Cc1sc(NC(=O)c2ccc(Br)o2)c(C#N)c1C`: the pIC50 is 4.33. In the case of `CC1(C)Cc2c(sc(NC(=O)c3ccco3)c2C#N)CO1`, the IC50 is > 100 µM (inactive). As for `N#Cc1c(NC(=O)c2cccc(F)c2)sc2c1CCCC2`, the IC50 is > 100 µM (inactive). For the compound `N#Cc1c(NC(=O)c2ccccc2C(=O)O)sc2c1CCCC2`, the IC50 is > 100 µM (inactive).

In the case of `N#Cc1c(NC(=O)c2cnccn2)sc2c1CCCC2`, the negative logarithm of the IC50 (pIC50) is 4.48 and 4.38. In the case of `N#Cc1c(NC(=O)c2ccc(-c3ccccc3[N+](=O)[O-])o2)sc2c1CCCC2`, the IC50 is > 100 µM (inactive). Regarding `CCn1cc(C(=O)O)c(=O)c2cc(F)c(N3CCN(C(=S)Nc4cccc(C(F)(F)F)c4)CC3)cc21`, the pIC50 was 5.52. Consider `CCn1cc(C(=O)O)c(=O)c2cnc(N3CCN(C(=S)NCc4ccccc4)CC3)nc21`, for which the negative-log IC50 (pIC50) is 4.70. For `CCn1cc(C(=O)O)c(=O)c2cnc(N3CCN(C(=S)NC(=O)c4cccc(C)c4)CC3)nc21`, the negative logarithm of the IC50 (pIC50) was 5.05.

Turning to `Cc1ccc2nc(/C(C#N)=C\c3ccc([N+](=O)[O-])o3)[nH]c2c1`, the IC50 was > 100 µM (inactive). In the case of `N#Cc1c(NC(=O)c2ccccc2)sc2c1CCC2`, the IC50 is > 100 µM (inactive). Consider `C=CCn1c(Sc2ncc([N+](=O)[O-])s2)n[nH]c1=O`, for which the IC50 was > 166 µM (inactive). On the same count and under the same terms, then `CNC(=O)c1c(NC(=O)c2nc(SCc3ccccc3)ncc2Cl)sc2c1CCCC2`, with “inactive”; and `O=C(Nc1cccc(NC(=O)c2ccccc2Cl)c1)c1ccc([N+](=O)[O-])o1`, with > 100 µM (inactive).

With `NC(=O)c1ccsc1NC(=O)COC(=O)c1ccc([N+](=O)[O-])o1`, the IC50 is > 100 µM (inactive). Regarding `CCn1cc(C(=O)O)c(=O)c2cnc(N3CCN(C(=S)Nc4ccccc4C(F)(F)F)CC3)nc21`, the pIC50 was 4.89 and 4.40.
